For assay [1], the system named is HeLa. In words: Antiproliferative activity against human HeLa cells after 48 hrs by SRB assay. The assay is classed as functional. A digest of the protocol:
(§1)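 RPMI 1640 with 5% heat-inactivated FCS and 2 mM L-glutamine at 37 °C, 5% CO2. Seeded at 15,000 (WiDr, T-47D, HeLa) or 10,000 (A2780, SW1573, HBL-100) cells/well. Drug added day 1 in triplicate dilutions; vehicle DMSO 0.25% v/v final. 48 h, then TCA fixation and SRB staining read at OD 492 nm, background-corrected. GI50 from NCI percentage-growth formulas using T0 and T; mean of two to six experiments with SD.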
For orientation: In SRB staining, fixed cells bind dye roughly in proportion to their protein.

The test system of assay [2] is SW1573. In words: Antiproliferative activity against human SW1573 cells after 48 hrs by SRB assay. The assay is classed as functional. To be noted: SW1573, 48 h. A digest of the protocol: as §1
Assay [3] deals with T47D. The experiment in a line: Antiproliferative activity against human T47D cells after 48 hrs by SRB assay. It is filed as functional. A digest of the protocol: as §1
In a further assay the test system is A2780. In words: Antiproliferative activity against human A2780 cells after 48 hrs by SRB assay. To be noted: A2780, 48 h. The assay is classed as functional. The method in brief:
as §1

In assay [4] the test system is WiDr. In words: Antiproliferative activity against human WiDr cells after 48 hrs by SRB assay. It is filed as functional. A digest of the protocol:
as §1

Assay [5] deals with HBL-100. In words: Antiproliferative activity against human HBL100 cells after 48 hrs by SRB assay. The assay is classed as functional. Particulars: HBL-100, 48 h. A digest of the protocol:
as §1

For assay [6], the system named is WiDr. The experiment in a line: Cell cycle arrest in human WiDr cells by accumulation at subG1 phase after 24 hrs by flow cytometry. The assay is classed as functional, cell-based. The method in brief:
(§2)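 Cells seeded at 2.5–5 × 10^5 per well in six-well plates. After 24 h, compound added at three concentrations for a further 24 h; controls without drug. Cells trypsinized, fixed in ice-cold 70% ethanol overnight at −20 °C, treated with RNase (37 °C, 30 min, dark) and stained with propidium iodide. DNA content measured by flow cytometry, 25,000 cells/sample.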

Assay [7] has as its system T47D. The experiment in a line: Cell cycle arrest in human T47D cells by decrease in accumulation at G1 phase at 2 uM after 24 hrs by flow cytometry. The assay is classed as functional, cell-based. The method in brief:
as §2
For orientation: Flow cytometry measures light scatter and fluorescence of single cells or particles in a stream.

Assay [8] deals with T47D. The experiment in a line: Cell cycle arrest in human T47D cells by increase in accumulation at G2/M phase at 2 uM after 24 hrs by flow cytometry. It is filed as functional, cell-based. The method in brief: as §2
In assay [9] the test system is HeLa. In words: Cell cycle arrest in human HeLa cells by accumulation at subG1 phase after 24 hrs by flow cytometry. It is filed as functional, cell-based. A digest of the protocol: as §2
In assay [10] the test system is HBL-100. The experiment in a line: Cell cycle arrest in human HBL100 cells by increase in accumulation at G2/M phase at 2 uM after 24 hrs by flow cytometry. The assay is classed as functional, cell-based. The method in brief:
as §2

Assay [11] has as its system HBL-100. In words: Cell cycle arrest in human HBL100 cells by accumulation at subG1 phase after 24 hrs by flow cytometry. It is filed as functional, cell-based. A digest of the protocol: as §2
For assay [12], the system named is HBL-100. In words: Cell cycle arrest in human HBL100 cells by decrease in accumulation at S phase at 2 uM after 24 hrs by flow cytometry. The assay is classed as functional, cell-based. The method in brief: as §2
Assay [13] relates to SW1573. The experiment in a line: Cell cycle arrest in human SW1573 cells by increase in accumulation at G2/M phase at 2 uM after 24 hrs by flow cytometry. The assay is classed as functional, cell-based. The method in brief:
as §2

The test system of assay [14] is SW1573. The experiment in a line: Cell cycle arrest in human SW1573 cells by decrease in accumulation at G1 phase at 2 uM after 24 hrs by flow cytometry. The assay is classed as functional, cell-based. The method in brief:
as §2

Assay [15] concerns SW1573. In words: Cell cycle arrest in human SW1573 cells by accumulation at subG1 phase after 24 hrs by flow cytometry. The assay is classed as functional, cell-based. The method in brief: as §2
Assay [16] has as its system SW1573. In words: Cell cycle arrest in human SW1573 cells by decrease in accumulation at S phase at 2 uM after 24 hrs by flow cytometry. It is filed as functional, cell-based. The method in brief:
as §2

Assay [17] deals with T47D. The experiment in a line: Cell cycle arrest in human T47D cells by decrease in accumulation at S phase at 2 uM after 24 hrs by flow cytometry. It is filed as functional, cell-based. The method in brief: as §2
For assay [18], the system named is T47D. The experiment in a line: Cell cycle arrest in human T47D cells by accumulation at subG1 phase after 24 hrs by flow cytometry. The assay is classed as functional, cell-based. The method in brief:
as §2

Assay [19] relates to HBL-100. The experiment in a line: Cell cycle arrest in human HBL100 cells by decrease in accumulation at G1 phase at 2 uM after 24 hrs by flow cytometry. The assay is classed as functional, cell-based. A digest of the protocol:
as §2

Molecules are shown by their SMILES. Active and inactive are the calls of the source. The calls are words filed in the database; no cut-off is given here.

As a reminder, the GI50 is the concentration that inhibits growth by half. A higher GI50 goes with less potent growth inhibition. Consider `CN(C)CCCNc1nc(N)c2c(n1)C(=O)C(c1ccccc1)=[N+]2[O-]`, for which the GI50 was 20 µM in the assay on HeLa [1]; 2.1 µM in the assay on SW1573 [2]; 16 µM in the assay on T47D [3]; 2.3 µM in the assay on A2780; 19 µM in the assay on WiDr [4]; 2 µM in the assay on HBL-100 [5].

Take `CCc1ccc(C2=[N+]([O-])c3c(N)ncnc3C2=O)cc1`: the GI50 in the assay on HeLa [1] was 75 µM; with SW1573 [2], 40 µM; in the assay with T47D [3], 82 µM; in the assay on A2780, 39 µM; in the assay with WiDr [4] it was 70 µM; with HBL-100 [5] it was 54 µM.

On to `CSc1nc(NCc2ccccc2)c2c(n1)C(=O)C(c1ccccc1)=[N+]2[O-]`, for which the GI50 in the assay with HeLa [1] was 36 µM; with SW1573 [2], 26 µM; in the assay with T47D [3] it was 81 µM; in the assay with A2780 it was 59 µM; in the assay with WiDr [4] it was 79 µM; in the assay on HBL-100 [5], 27 µM.

As for `Nc1nc(N2CCCCC2)nc2c1[N+]([O-])=C(c1ccccc1)C2=O`, the GI50 is 3.5 µM with HeLa [1]; 3.3 µM with SW1573 [2]; 2.7 µM in the assay with T47D [3]; 2.9 µM in the assay on A2780; 3.7 µM with WiDr [4]; 1.7 µM with HBL-100 [5].

Turning to `CN1CCN(c2nc(N)c3c(n2)C(=O)C(c2ccccc2)=[N+]3[O-])CC1`, the GI50 in the assay with HeLa [1] is above 100 µM; in the assay with SW1573 [2], 23 µM; in the assay with T47D [3], above 100 µM; in the assay with A2780 it was 24 µM; in the assay with WiDr [4], 46 µM; with HBL-100 [5] it was 18 µM.

Regarding `Nc1nc(NCCN2CCOCC2)nc2c1[N+]([O-])=C(c1ccccc1)C2=O`, the GI50 with HeLa [1] came out at 15 µM; in the assay on SW1573 [2], 14 µM; with T47D [3], 17 µM; in the assay on A2780, 2.9 µM; in the assay on WiDr [4] it was 16 µM; in the assay with HBL-100 [5], 3.4 µM.

Take `Nc1nc(NCc2ccccc2)nc2c1[N+]([O-])=C(c1ccccc1)C2=O`: the GI50 with HeLa [1] stood at 29 µM; in the assay on SW1573 [2], 30 µM; with T47D [3] it was 4 µM; in the assay on A2780, 3.7 µM; in the assay with WiDr [4] it was 24 µM; in the assay on HBL-100 [5], 5.1 µM.

`C=CCNc1nc(N)c2c(n1)C(=O)C(c1ccccc1)=[N+]2[O-]`: the GI50 stood at 7.6 µM with HeLa [1]; 6.8 µM in the assay with SW1573 [2]; 2.8 µM in the assay with T47D [3]; 1.9 µM in the assay on A2780; 4.7 µM in the assay on WiDr [4]; 2.7 µM with HBL-100 [5].

With `CSc1nc(NCCN2CCOCC2)c2c(n1)C(=O)C(c1ccccc1)=[N+]2[O-]`, the GI50 is above 100 µM in the assay with HeLa [1]; above 100 µM in the assay on SW1573 [2]; above 100 µM in the assay with T47D [3]; above 100 µM in the assay with A2780; above 100 µM in the assay on WiDr [4]; 24 µM with HBL-100 [5].

In the case of `Nc1nc(NCCN2CCCC2)nc2c1[N+]([O-])=C(c1ccccc1)C2=O`, the GI50 turned out to be 16 µM in the assay with HeLa [1]; 6.2 µM with SW1573 [2]; 13 µM with T47D [3]; 2.6 µM with A2780; 14 µM in the assay on WiDr [4]; 1.8 µM with HBL-100 [5].

Regarding `Nc1nc(NCCc2ccccc2)nc2c1[N+]([O-])=C(c1ccccc1)C2=O`, the GI50 was above 100 µM in the assay with HeLa [1]; 22 µM in the assay on SW1573 [2]; 41 µM in the assay on T47D [3]; 37 µM in the assay on A2780; 71 µM in the assay on WiDr [4]; 17 µM in the assay on HBL-100 [5].

Take `CSc1nc(N)c2c(n1)C(=O)C(c1ccc(C)cc1)=[N+]2[O-]`: the 50% growth inhibitory concentration (GI50) with HeLa [1] is above 100 µM; in the assay on SW1573 [2], 31 µM; in the assay with T47D [3], above 100 µM; with A2780, 93 µM; with WiDr [4], above 100 µM; in the assay with HBL-100 [5], 28 µM.

With `Nc1nc(N2CCCCCC2)nc2c1[N+]([O-])=C(c1ccccc1)C2=O`, the GI50 in the assay with HeLa [1] was 2 µM; with SW1573 [2], 1.3 µM; in the assay with T47D [3], 0.35 µM; in the assay on A2780, 1.8 µM; in the assay on WiDr [4], 1.8 µM; in the assay on HBL-100 [5], 1.4 µM. Moreover, the Activity entry in the assay with WiDr [6], in the assay on HeLa [9], in the assay on HBL-100 [11], in the assay on SW1573 [15] and with T47D [18] was “Dose-dependent effect” each time. Also, the result in the assay on T47D [7], with T47D [8], with HBL-100 [10], in the assay with HBL-100 [12], in the assay with SW1573 [13] and in the assay with SW1573 [14] was Active. In addition, the result with SW1573 [16], in the assay on T47D [17] and in the assay with HBL-100 [19] was Active.

Take `Nc1nc(N2CCOCC2)nc2c1[N+]([O-])=C(c1ccccc1)C2=O`: the GI50 with HeLa [1] is 38 µM; in the assay on SW1573 [2], 27 µM; with T47D [3], 7.5 µM; with A2780, 37 µM; in the assay on WiDr [4], 20 µM; in the assay with HBL-100 [5] it was 22 µM.

In the case of `COC(=O)CNc1nc(N)c2c(n1)C(=O)C(c1ccccc1)=[N+]2[O-]`, the GI50 with HeLa [1] stood at 19 µM; in the assay with SW1573 [2], 12 µM; in the assay on T47D [3], 14 µM; in the assay on A2780, 1.9 µM; with WiDr [4], 18 µM; with HBL-100 [5], 2.8 µM.

With `C[S+]([O-])c1nc(N)c2c(n1)C(=O)C(c1ccccc1)=[N+]2[O-]` (centres undefined), the 50% growth inhibitory concentration (GI50) was above 100 µM with HeLa [1]; above 100 µM in the assay with SW1573 [2]; above 100 µM in the assay with T47D [3]; 79 µM in the assay with A2780; above 100 µM with WiDr [4]; 32 µM with HBL-100 [5].

As for `CSc1nc2c(c(N3CCCC3)n1)[N+]([O-])=C(c1ccccc1)C2=O`, the GI50 in the assay on HeLa [1], with SW1573 [2], with T47D [3], in the assay with A2780, in the assay with WiDr [4] and with HBL-100 [5] was above 100 µM in each case.

Turning to `Cc1ccc(C2=[N+]([O-])c3c(N)ncnc3C2=O)cc1`, the GI50 with HeLa [1], in the assay with SW1573 [2], in the assay with T47D [3], in the assay on A2780, in the assay with WiDr [4] and in the assay with HBL-100 [5] was above 100 µM each time.

Regarding `CCc1ccc(C2=[N+]([O-])c3c(N)nc(SC)nc3C2=O)cc1`, the GI50 in the assay on HeLa [1] came out at 80 µM; with SW1573 [2], 37 µM; with T47D [3] it was 43 µM; with A2780, 54 µM; with WiDr [4], 53 µM; with HBL-100 [5], 37 µM.

Consider `Nc1ncnc2c1[N+]([O-])=C(c1ccccc1)C2=O`, for which the GI50 in the assay on HeLa [1] is above 100 µM; in the assay on SW1573 [2] it was 85 µM; with T47D [3] it was above 100 µM; in the assay with A2780 it was 30 µM; with WiDr [4] it was above 100 µM; with HBL-100 [5] it was 72 µM.

These data come from ChEMBL document CHEMBL1152502, “Synthesis and antiproliferative activity of 2,4-disubstituted 6-aryl-7H-pyrrolo[3,2-d]pyrimidin-7-one 5-oxides” (2009).
